Assay outcomes deposited in PubChem BioAssay by several laboratories.
In the library only some 7.1% were active in any assay of this set; here they are far more common.
HUVEC inhibit = inhibitors of human endothelial cell proliferation. HUVEC proliferation, CellTiter-Glo luminescence, 72 h; stronger effect = lower value. viability, % at 10 µM (by protocol). actives 1.1% (n = 86,000). AID 648;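 active = viability at or below 30%; inactive = viability above 30%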;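 also: 100% = median luminescence of DMSO-only cell control wells on each plate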
Cav3 T inh = inhibitors of human Cav3.2 T-type calcium channel. O95180. Cav3.2-expressing cells, Fluo-4 calcium fluorescence FDSS; stronger effect = lower value. B-score at 10 µM. actives 4% (n = 100,000);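 active = single-dose well whose peak fluorescence ratio is a statistical outlier from its plate by either plate-standardised score or position-corrected B-score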
PTEN del growth = PTEN-deleted cell growth suppression; HCT116 PTEN-null viability, CellTiter-Glo, 60 h; stronger effect = lower value; viability, % at 10 µM; actives 1.2% (n = 140,000);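 active = viability at or below a set limit, 4 SD under the median of all tested compounds, cut at about 3.7% in these data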;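 also: PTEN knockout HCT116 line with beta catenin targeted HCT116 as companion control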
H69AR growth 86K = growth inhibitors of human H69AR lung tumor cells; H69AR lung tumor viability, ATP luminescence, 72 h; stronger effect = lower value; viability, % at 10 µM; actives 6% (n = 85,000);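 active = viability at or below 40%; inactive = viability above 40%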;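 also: multidrug resistant small cell line overexpressing MRP-1 efflux transporter; 100% = mean luminescence of untreated control wells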
Fibroblast inh = blocks proliferation of human lung fibroblasts; viability, % at 10 µM; LL 47 human lung fibroblast viability, ATP luminescence; stronger effect = lower value; actives 1.1% (n = 85,000); AID 719;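 active = viability at or below 50% in the single dose screen; inactive = viability above 50%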;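 also: compound exposure lasted 72 h before the ATP readout; 100% = median luminescence of untreated cell-only wells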
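Test system: LL 47 human lung fibroblasts; Quantity: 1,150 cells/well; Buffer or medium: IMEM plus 15% FBS; Dosing: tenfold compound dosing solution, DMSO at 0.1%; Timing: overnight cell rest, 72 h compound treatment at 37 °C; Detection: ATP-based CellTiter-Glo luminescent readout; Read-out basis: viability percentage against median untreated-cell control; Controls: cell-only wells, no compound.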
HCT116 bCat-KO = beta-catenin-lacking colon tumor cell growth suppression | HCT116 beta-catenin knockout viability, CellTiter-Glo, 60 h; stronger effect = lower value | viability, % at 10 µM | actives 1.5% (n = 140,000) | AID 818;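 active = viability at or under a set limit, the compound median less 4 SD, cut at about 6% in these data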;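 also: 0% = Hyamine 1622 control at 20 µM and 100% = untreated cell control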
Starred values were filed as active, the others as inactive.

How did COc1cc(C(=O)O/N=C2/C=C(C)C(=O)C=C2C)cc(OC)c1OC do in these assays?
PTEN del growth: 6.3; HCT116 bCat-KO: 3.6*

How did O=C(Nc1ccccc1)c1ccc(N2CCN(c3ccccc3)CC2)c(S(=O)(=O)N2CCOCC2)c1 do in these assays?
HUVEC inhibit: 79.8; Cav3 T inh: -5.98*; PTEN del growth: 91.4; H69AR growth 86K: 72.7; Fibroblast inh: 87.6; HCT116 bCat-KO: 77.9

How did O=C1c2cccc3c(N4CCCCC4)ccc(c23)C(=O)N1c1ccc(Cl)cn1 do in these assays?
HUVEC inhibit: 78.7; H69AR growth 86K: 31.3*; Fibroblast inh: 98.0

How did COCCNc1nnc(SC(C)C(=O)Nc2ccc(-c3nc4ccc(C)cc4s3)cc2)s1 (centres undefined) do in these assays?
PTEN del growth: 5.7; HCT116 bCat-KO: 20.9

What do the screens show for `COc1cccc(/C=C/C(=O)OCC(=O)N2c3ccccc3NC(=O)C2(C)C)c1`?
PTEN del growth: 100.2; HCT116 bCat-KO: 97.8

Results for O=C1CC(c2ccco2)CC2=C1C1c3ccccc3C(=O)N1c1ccccc1N2 (centres undefined) ?
HUVEC inhibit: 71.2; Cav3 T inh: 0.707; PTEN del growth: 5.8; H69AR growth 86K: 46.5; Fibroblast inh: 87.1; HCT116 bCat-KO: 8.1

What do the screens show for `COc1ccc(-c2nsc3c(N4CCCC4)ncnc23)cc1`?
HUVEC inhibit: 91.4; Cav3 T inh: 0.929; PTEN del growth: 93.5; H69AR growth 86K: 65.6; Fibroblast inh: 94.4; HCT116 bCat-KO: 98.4

Results for CCN(CC)S(=O)(=O)c1cc(NC(=O)Cn2cnc3ccccc3c2=O)ccc1C ?
PTEN del growth: 71.9; HCT116 bCat-KO: 60.5

What do the screens show for `CCCOC(=O)c1c(NC(=O)CSc2nc(-c3ccco3)cc(C(F)(F)F)n2)sc(C(=O)OC)c1C`?
HUVEC inhibit: 108.0; Cav3 T inh: -5.22*; PTEN del growth: 83.1; H69AR growth 86K: 87.9; Fibroblast inh: 95.9; HCT116 bCat-KO: 71.5

What do the screens show for `Cc1c(C(=O)OCC(=O)Nc2ccc3c(c2)OCO3)cccc1[N+](=O)[O-]`?
PTEN del growth: 101.0; HCT116 bCat-KO: 97.5

What do the screens show for `COc1ccc(Cn2cnc3c([N+](=O)[O-])c(C)c(C)cc32)cc1`?
Cav3 T inh: -6.18*; PTEN del growth: 83.2; HCT116 bCat-KO: 80.7

How did Cc1nc(NCc2ccco2)c2c(C)c(C)sc2n1 do in these assays?
HUVEC inhibit: 3.5*; Cav3 T inh: -2.93; PTEN del growth: 2.2*; H69AR growth 86K: 33.7*; Fibroblast inh: 26.9*; HCT116 bCat-KO: 1.7*

How did CC(C)COc1ccc(C(=O)Nc2ccc(NC(=O)c3ccco3)c(Cl)c2)cc1 do in these assays?
HUVEC inhibit: 36.6; Cav3 T inh: -0.484; PTEN del growth: 41.2; H69AR growth 86K: 6.7*; Fibroblast inh: 86.7; HCT116 bCat-KO: 39.3

Results for COc1ccc(CCNC(=O)CSc2nc3ccccc3o2)cc1 ?
HUVEC inhibit: 82.8; Cav3 T inh: 0.298; PTEN del growth: 96.9; H69AR growth 86K: 81.1; Fibroblast inh: 95.6; HCT116 bCat-KO: 91.2

Results for FC(F)(F)c1cc(-c2ccco2)nc(N2CCN(Cc3ccccc3)CC2)n1 ?
Cav3 T inh: 1.3; PTEN del growth: 83.4; HCT116 bCat-KO: 85.8

What do the screens show for `CC1(C)CC(=O)C2=C(C1)OC(N)=C(C#N)C2c1ccsc1` (centres undefined)?
HUVEC inhibit: 100.2; Cav3 T inh: 1.83; PTEN del growth: 90.5; H69AR growth 86K: 91.6; Fibroblast inh: 102.0; HCT116 bCat-KO: 89.3

What do the screens show for `Cn1c(/C=N/c2nc3ccccc3[nH]2)nc2ccccc21`?
HUVEC inhibit: 86.1; Cav3 T inh: 0.0476; PTEN del growth: 96.3; H69AR growth 86K: 84.6; Fibroblast inh: 91.1; HCT116 bCat-KO: 81.3

How did CCOc1cc(C(=O)Nc2ccccc2F)cc(Br)c1OCC do in these assays?
PTEN del growth: 82.3; HCT116 bCat-KO: 93.0

How did Cc1ccccc1NCC(=O)N/N=C/C(Br)=C/c1ccccc1 do in these assays?
HUVEC inhibit: 30.3; Cav3 T inh: -0.144; PTEN del growth: 43.1; H69AR growth 86K: 10.5*; Fibroblast inh: 70.5; HCT116 bCat-KO: 54.7
